The record followed here is ChEMBL document CHEMBL4311980, “Discovery of 2-isoxazol-3-yl-acetamide analogues as heat shock protein 90 (HSP90) inhibitors with significant anti-HIV activity” (Eur J Med Chem, 2019).

Calls of active or inactive are those of the source. The calls are words filed in the database; no cut-off is given here.

Data set [1] is described as follows: Cytotoxicity against human TZM-bl cells assessed as maximum non-cytotoxic concentration after 48 hrs by MTT assay. The data set is classed as cell-based. As to conditions: read-out: MNCC. In outline: (§1)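 Cells were seeded at 25,000/well in complete medium with compound at different concentrations, with untreated and DMSO controls, and incubated 48 h. MTT (5 mg/mL stock) was added for 4 h at 37 °C in the dark. Formazan was dissolved in isopropanol and A570 read. CC50 and highest non-cytotoxic concentration were derived from this assay.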

In data set [2] the test system is Human immunodeficiency virus 1. The data set can be described thus: Antiviral activity against HIV-1 NL4-3 infected in human TZM-bl cells assessed as reduction in viral replication at 1000 nM measured at 48 hrs post-infection by steady-glo reporter gene assay relative to control. In kind it is functional. Particulars: Human immunodeficiency virus 1, NL4-3, TZM-bl. In outline:
(§2)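 TZM-bl cells (0.15×10^6/well) were infected with 0.5 MOI HIV-1 NL4-3 12 h after seeding and treated at the highest non-cytotoxic concentration, which was set by MTT assay. At 48 h post-infection, cells were lysed and mixed 1:1 with Steady-Glo substrate, and luminescence was read.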
On the technique in general: A reporter such as luciferase makes a cellular process visible.

Data set [3] can be described thus: Therapeutic index, ratio of CC50 for human CEM-GFP cells to IC50 for antiviral activity against HIV-1 NL4-3 infected in human CEM-GFP cells. In kind it is toxicity, cell-based. As to conditions: read-out: Ratio CC50/IC50. The essentials: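 IC50 was determined from p24 ELISA 72 h after 0.5 MOI HIV-1 NL4-3 infection with compound at different concentrations. Therapeutic index = CC50/IC50.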

Data set [4] in a line: Cytotoxicity against human CEM-GFP cells assessed as reduction in cell viability after 48 hrs by MTT assay. In kind it is cell-based. The essentials: as §1
A general note: Tetrazolium dyes change colour on reduction, which living cells bring about.

Data set [5] relates to Human immunodeficiency virus 1. As to the kind of experiment: Antiviral activity against HIV-1 NL4-3 infected in human CEM-GFP cells assessed as suppression of viral replication by measuring reduction in p24 level measured at 72 hrs post-infection by ELISA. The data set is classed as functional, organism-based. As to conditions: Human immunodeficiency virus 1, NL4-3, CEM-GFP. In outline:
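Cells were incubated with 0.5 MOI virus in the presence of polybrene at 37 °C for 4 h with intermittent mixing, then washed and plated in complete RPMI-1640. Compound added at different concentrations, with untreated and DMSO controls. PBMC were PHA-activated. Supernatant p24 measured by capture ELISA (A450) at 72 h. % inhibition calculated relative to untreated cells.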

Data set [6] concerns Human immunodeficiency virus 1. As to the kind of experiment: Antiviral activity against HIV1 NL4-3 infected in human TZM-bl cells assessed as reduction in viral replication at 100 nM measured at 48 hrs post-infection by steady-glo reporter gene assay relative to control. The data set is classed as functional. As to conditions: Human immunodeficiency virus 1, NL4-3, TZM-bl. The essentials: as §2

For data set [7], the target named is Protease (Human immunodeficiency virus 1) (UniProt Q9YQ12). The data set can be described thus: Inhibition of HIV-1 protease at 500 nM using synthetic peptide as substrate after 15 mins by fluorimetric based assay. The essentials:
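Cell-free fluorometric protease kit. HIV-1 protease was diluted in reaction buffer and loaded at 10 nmol/well with or without compound. Indinavir served as positive control, with untreated and DMSO controls. Fluorescence (Ex/Em 330/450 nm) was read 15 min after addition. n = 3.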

In data set [8] the target is Human immunodeficiency virus type 1 reverse transcriptase (Human immunodeficiency virus 1) (UniProt Q72547). As to conditions: 500 nM.
For data set [9], the system named is Human immunodeficiency virus 1. As to the kind of experiment: Antiviral activity against HIV1 NL4-3 infected in human TZM-bl cells assessed as reduction in viral replication at 500 nM measured at 48 hrs post-infection by steady-glo reporter gene assay relative to control. The data set is classed as functional. Particulars: Human immunodeficiency virus 1, NL4-3, TZM-bl. In outline: as §2

Protease (Human immunodeficiency virus 1), sequence (Q9YQ12 as listed by the source): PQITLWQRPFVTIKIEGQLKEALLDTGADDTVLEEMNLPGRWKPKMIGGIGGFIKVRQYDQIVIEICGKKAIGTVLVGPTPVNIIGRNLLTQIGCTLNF

Turning to `O=C(Cc1cc(-c2ccco2)on1)Nc1ccc(O)cc1`, the MNTC at 48 h in data set [1] was found to be 1000 nM. Moreover, in [2], the inhibition at 1 µM was 53.1%.
As to `O=C(Cc1cc(-c2ccccc2)on1)Nc1ccccc1O`, in data set [3], the selectivity ratio turned out to be 170. Also, the CC50 at 48 h in data set [4] came to 42.9 µM. Also, the MNTC at 48 h in [1] worked out at 1000 nM. The IC50 in [5] amounted to 0.253 µM. Besides, the inhibition at 1 µM in [2] is 94.8%.
For `CCNC(=O)c1noc(-c2cc(C(C)C)c(O)cc2O)c1-c1ccc(CN2CCOCC2)cc1` [LUMINESPIB] the same measures were 470, 31.1 µM, 1000 nM, 0.0663 µM and 88.3%.
As for `O=C(Cc1cc(-c2ccccc2)on1)Nc1ccc(Cl)cc1`, the MNTC at 48 h in data set [1] was found to be 100 nM. For the same compound, the inhibition at 0.1 µM in data set [6] amounted to 49%.
As for `O=C(Cc1cc(-c2ccccc2)on1)Nc1ccc(O)cc1`, in data set [1], the MNTC at 48 h was 1000 nM. The inhibition at 1 µM in data set [2] came out at 13.4%.
For the compound `COc1ccc(-c2cc(CC(=O)Nc3cccc(C)c3)no2)cc1`, in data set [3], the selectivity ratio came out at 55.1. For the same compound, in [4], the half-maximal cytotoxic concentration (CC50) at 48 h stood at 15.7 µM. In addition, the MNTC at 48 h in data set [1] amounted to 1000 nM. Further, the IC50 in [5] turned out to be 0.284 µM. In [2], the inhibition at 1 µM worked out at 95.5%.
As to `CC(C)(C)NC(=O)[C@@H]1CN(Cc2cccnc2)CCN1C[C@@H](O)C[C@@H](Cc1ccccc1)C(=O)N[C@H]1c2ccccc2C[C@H]1O`, the inhibition result in [7] was “Active”.
With `O=C(Cc1cc(-c2ccccc2)on1)Nc1ccccc1`, the selectivity ratio in [3] is 79.8. The CC50 at 48 h in data set [4] stood at 23 µM. The MNTC at 48 h in data set [1] was found to be 1000 nM. The IC50 in data set [5] was determined as 0.288 µM. In data set [2], the inhibition at 1 µM turned out to be 89.1%.
As for `COc1ccc(NC(=O)Cc2cc(-c3ccccc3)on2)cc1`, the MNTC at 48 h in data set [1] was determined as 1000 nM. For the same compound, the inhibition at 1 µM in data set [2] is 59.6%.
In the case of `Cc1ccc(NC(=O)Cc2cc(-c3cccs3)on2)cc1`, the MNTC at 48 h in [1] was 100 nM. Also, in [6], the inhibition at 0.1 µM stood at 56.9%.
Consider `Cc1ccc(NC(=O)Cc2cc(-c3ccccc3)on2)cc1`, for which, in data set [3], the selectivity ratio was found to be 507. In data set [4], the CC50 at 48 h turned out to be 44 µM. In addition, the MNTC at 48 h in data set [1] came to 1000 nM. Further, the IC50 in [5] was 0.0868 µM. For the same compound, in data set [2], the inhibition at 1 µM was 98.4%.
For the compound `COC(=O)c1ccc(NC(=O)Cc2cc(-c3ccccc3)on2)cc1`, the MNTC at 48 h in data set [1] amounted to 100 nM. Besides, in data set [6], the inhibition at 0.1 µM came to 27.7%.
The like results for `CCCNC(=O)Cc1cc(-c2ccccc2)on1` were, in that order, 100 nM and 60.9%.
On to `Cc1ccnc2c1NC(=O)c1cccnc1N2C1CC1`, for which the inhibition result in data set [8] was “Active”.
On to `Cc1cn([C@H]2C[C@H](N=[N+]=[N-])[C@@H](CO)O2)c(=O)[nH]c1=O` [ZIDOVUDINE], for which the selectivity ratio in data set [3] was found to be 1090. Also, in data set [4], the CC50 at 48 h stood at 13.9 µM. The IC50 in data set [5] is 0.0127 µM.
In the case of `Cc1cccc(NC(=O)Cc2cc(-c3ccccc3)on2)c1`, the MNTC at 48 h in data set [1] came out at 100 nM. The inhibition at 0.1 µM in data set [6] worked out at 33.3%.
For `Cc1ccccc1NC(=O)Cc1cc(-c2ccccc2)on1`, the MNTC at 48 h in data set [1] was found to be 1000 nM. Further, the inhibition at 1 µM in data set [2] was 23.5%.
As for `O=C(Cc1cc(-c2ccccc2)on1)Nc1ccc(F)cc1`, the selectivity ratio in data set [3] worked out at 136. Besides, the half-maximal cytotoxic concentration (CC50) at 48 h in data set [4] turned out to be 11.8 µM. Further, in [1], the MNTC at 48 h came to 500 nM. The 50% inhibitory concentration (IC50) in [5] was 0.0871 µM. The inhibition at 0.5 µM in data set [9] was 85.4%.

One may read the inhibition as the share of the control response that was lost under treatment. The term CC50 denotes the concentration that lowers cell viability or growth by half. As usually defined, the IC50 is the concentration that gives 50% inhibition.
